Results: ChEMBL document CHEMBL1159062, “Towards the synthesis of bisubstrate inhibitors of protein farnesyltransferase: Synthesis and biological evaluation of new farnesylpyrophosphate analogues” (Bioorg Med Chem, 2010)
Active and inactive are the calls of the source. The calls are words filed in the database; no cut-off is given here.

Columns and labels:
[1] = tested on: Trypanosoma brucei brucei; assay: Antitrypanosomal activity against Trypanosoma brucei brucei 93 blood stream form at 10 uM after 72 hrs by alamar blue assay; assay type: functional; details: for inhibition at 10 µM: Trypanosoma brucei, 93, 72 h
How it was run: (§1)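 Strain 93 bloodstream forms cultured in HMI9 + 10% FCS, 37 °C, 5% CO2. Log-phase cells harvested at 3000g and seeded at 3 × 10^4 cells/mL. Inhibitors 0–100 µM, final DMSO 1%, 72 h. AlamarBlue (resazurin) added, read 4 h later at ex 530/em 590 nm. Inhibition relative to drug-free cells; triplicates, experiment repeated twice.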

[2] = tested on: Trypanosoma brucei brucei; assay: Antitrypanosomal activity against Trypanosoma brucei brucei 93 blood stream form at 1 uM after 72 hrs by alamar blue assay; assay type: functional; how it was run: as §1
[3] = tested on: Trypanosoma brucei brucei; assay: Antitrypanosomal activity against Trypanosoma brucei brucei WT2913 procyclic form at 10 uM after 72 hrs by alamar blue assay; assay type: functional; details: for inhibition at 10 µM: WT2913, 72 h
How it was run: (§2)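 Strain WT 2913 procyclic forms kept in semi-defined medium 79 + 10% heat-inactivated FCS at 27 °C. Log-phase cells spun at 3000g and seeded at 1 × 10^6 cells/mL. Exposed 72 h to 0–100 µM inhibitor in 1% final DMSO. Resazurin (AlamarBlue) fluorescence read after a further 4 h, ex 530/em 590 nm. Growth inhibition versus untreated; triplicates, done twice.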

[4] = tested on: Trypanosoma brucei brucei; assay: Antitrypanosomal activity against Trypanosoma brucei brucei WT2913 procyclic form at 1 uM after 72 hrs by alamar blue assay; assay type: functional, organism-based; how it was run: as §2
[5] = tested on: Plasmodium falciparum; assay: Antiplasmodial activity against Plasmodium falciparum FcB1/Columbia assessed as [3H]hypoxanthine incorporation after 24 hrs by liquid scintillation spectrophotometer; assay type: functional, organism-based
How it was run: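 FcB1/Colombia (chloroquine-resistant) grown on human erythrocytes in RPMI 1640 + 8% heat-inactivated human serum, 37 °C, 3% CO2/6% O2/91% N2. Twofold serial dilutions from 10 mM DMSO stocks; asynchronous cultures at 1% parasitemia, 1% final hematocrit, 24 h, then 0.5 µCi [3H]-hypoxanthine for 24 h more. Freeze-thaw, filter harvest, scintillation counting versus same-plate control. IC50 from concentration–response curve; mean ± SD of several independent experiments.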

[6] = tested on: KB; assay: Cytotoxicity against human KB cells at 10 uM after 72 hrs by MTS assay; assay type: functional
How it was run: (§3)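 KB cells seeded at 2000/well and exposed 72 h to compound in medium with 1% final DMSO; docetaxel as positive control. Viability by MTS, OD 490 nm. Cytotoxicity index = OD treated/OD control × 100, from triplicates across three experiments.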

[7] = tested on: KB; assay: Cytotoxicity against human KB cells at 1 uM after 72 hrs by MTS assay; assay type: functional, cell-based; how it was run: as §3
[8] = molecular target: T1, Protein farnesyltransferase (Homo sapiens, UniProt P49354+P49356); assay: Inhibition of human recombinant FTase by fluorescent-based assay; assay type: protein-complex assay
[9] = Inhibition of yeast recombinant FTase by fluorescent-based assay; design: species or system Saccharomyces cerevisiae
[10] = molecular target: T1, Protein farnesyltransferase; assay: Binding affinity to FPP site of human recombinant FTase by competitive Michaelis-Menten analysis; assay type: protein-complex assay
How it was run: (§4)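 Partially purified recombinant human FTase, fluorescent farnesylation of dansyl-GCVLS. Buffer: 5.8 mM DTT, 6 mM MgCl2, 12 µM ZnCl2, 0.18% octyl-glucopyranoside, 53 mM Tris/HCl pH 7.5. Kinetics: FPP varied with Dns-GCVLS fixed at 2.5 µM, or peptide varied with FPP fixed at 10 µM.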

[11] = molecular target: T1, Protein farnesyltransferase; assay: Binding affinity to Dns-GCVLS peptide site of human recombinant FTase by competitive Michaelis-Menten analysis; assay type: protein-complex assay; how it was run: as §4
[12] = molecular target: T1, Protein farnesyltransferase; assay: Binding affinity to CaaX site of human recombinant FTase by non-competitive Michaelis-Menten analysis for enzyme-inhibitor complex; assay type: protein-complex assay; how it was run: as §4
[13] = molecular target: T1, Protein farnesyltransferase; assay: Binding affinity to CaaX site of human recombinant FTase by non-competitive Michaelis-Menten analysis for enzyme-substrate-inhibitor complex; assay type: protein-complex assay; how it was run: as §4

Question: Which inhibition at 10 µM [1] does the source give for `CCOC(=O)C(C/C=C/c1ncc(CN[C@H](C(=O)N[C@@H](Cc2ccccc2)C(=O)N[C@@H](CCSC)C(=O)OC)C(C)C)n1C)(C/C=C(\C)CC/C=C(\C)CCC=C(C)C)C(=O)OCC` here?
Answer: 92%

Question: What about the Activity [2] of the same compound?
Answer: 64%

Question: And the inhibition at 10 µM [3]?
Answer: 28%

Question: What about the Activity [4] of the same compound?
Answer: inactive

Question: And the IC50 [5]?
Answer: 1.1 µM

Question: And the inhibition at 10 µM [6]?
Answer: 60%

Question: What about the Activity [7] of the same compound?
Answer: inactive

Question: And the IC50 [8]?
Answer: Not Active

Question: Which IC50 ([9]; read-out: IC50) does the source give for `CC(C)=CCC/C(C)=C/CC/C(C)=C/CC(=O)CCCC(=O)O` here?
Answer: 35 µM

Question: What about the IC50 ([8]; read-out: IC50) of the same compound?
Answer: 60 µM

Question: For `CC(C)=CCC/C(C)=C/CC/C(C)=C/COC(=O)CC(=O)O`, which IC50 ([9]; read-out: IC50) is on record?
Answer: 80 µM

Question: What about the IC50 ([8]; read-out: IC50) of the same compound?
Answer: 160 µM

Question: Which Ki [10] does the source give for `CC(C)=CCC/C(C)=C/CC/C(C)=C/CC(C(=O)O)C(=O)O` here?
Answer: 260 nM

Question: And the Activity [11]?
Answer: inactive

Question: And the IC50 ([9]; read-out: IC50)?
Answer: 4 µM

Question: What about the IC50 ([8]; read-out: IC50) of the same compound?
Answer: 0.9 µM

Question: Which results are given for `CC(C)=CCC/C(C)=C/CC/C(C)=C/COC(C(=O)O)C(=O)O`?
Answer: IC50 ([9]; read-out: IC50): 5 µM; IC50 ([8]; read-out: IC50): 0.88 µM

Question: With `CSCC[C@H](NC(=O)[C@H](Cc1ccccc1)NC(=O)[C@@H](NCc1cnc(CCCC(CC(=O)O)C(=O)O)n1C)C(C)C)C(=O)O` (stereo partly specified) as the compound, how does the IC50 ([8]; read-out: IC50) read?
Answer: 60 µM

Question: For `CC(C)=CCC/C(C)=C/CC/C(C)=C/C/C=C/C(=O)O`, which IC50 ([9]; read-out: IC50) is on record?
Answer: 40 µM

Question: And the IC50 ([8]; read-out: IC50)?
Answer: 130 µM

Question: For `CC(C)=CCC/C(C)=C/CC/C(C)=C/CC(CCCc1nccn1C)(C(=O)O)C(=O)O`, which IC50 ([8]; read-out: IC50) is on record?
Answer: 21 µM

Question: For `CC(C)=CCC/C(C)=C/CC/C(C)=C/CCC(=O)NO`, which IC50 [9] is on record?
Answer: Not Active

Question: For `CC(C)=CCC/C(C)=C/CC/C(C)=C/CCC(=O)CCCC(=O)O`, which IC50 ([9]; read-out: IC50) is on record?
Answer: 15 µM

Question: What about the IC50 ([8]; read-out: IC50) of the same compound?
Answer: 60 µM

Question: With `CC(C)=CCC/C(C)=C/CC/C(C)=C/C(c1nccn1C)C(CC(=O)O)C(=O)O` (stereo unspecified) as the compound, how does the IC50 ([8]; read-out: IC50) read?
Answer: 12 µM

Question: With `CC(C)=CCC/C(C)=C/CC/C(C)=C/C=C/C(N)=O` as the compound, how does the IC50 [9] read?
Answer: Not Active

Question: And the IC50 [8]?
Answer: Not Active

Question: With `CCCCCCCCCCCCCC/C(C(=O)O)=C(\C)C(=O)O` [CHAETOMELLIC ACID A] as the compound, how does the IC50 ([9]; read-out: IC50) read?
Answer: 0.34 µM

Question: What about the IC50 ([8]; read-out: IC50) of the same compound?
Answer: 0.175 µM

Question: Which results are given for `CC(C)=CCC/C(C)=C/CC/C(C)=C/CCCC(=O)O`?
Answer: IC50 ([9]; read-out: IC50): 42 µM; IC50 ([8]; read-out: IC50): 170 µM

Question: Which IC50 ([8]; read-out: IC50) does the source give for `CC(C)=CCC/C(C)=C/CC/C(C)=C/C=C/C(=O)NC(C(=O)O)C(=O)O` here?
Answer: 10 µM

Question: For `CC(C)=CCC/C(C)=C/CC/C(C)=C/CCC(N)=O`, which IC50 [9] is on record?
Answer: Not Active

Question: What about the IC50 ([8]; read-out: IC50) of the same compound?
Answer: > 200 µM

Question: What does the source list for `CC(C)=CCC/C(C)=C/CC/C(C)=C/COC(=O)CCC(=O)O`?
Answer: IC50 ([9]; read-out: IC50): 100 µM; IC50 ([8]; read-out: IC50): 130 µM

Question: Which inhibition at 10 µM [3] does the source give for `CCOC(=O)C(C/C=C(\C)CC/C=C(\C)CCC=C(C)C)(CCCc1ncc(CN[C@H](C(=O)N[C@@H](Cc2ccccc2)C(=O)N[C@@H](CCSC)C(=O)OC)C(C)C)n1C)C(=O)OCC` here?
Answer: 54%

Question: What about the Activity [4] of the same compound?
Answer: inactive

Question: What about the IC50 [5] of the same compound?
Answer: 1 µM

Question: And the inhibition at 10 µM [6]?
Answer: 44%

Question: And the Activity [7]?
Answer: inactive

Question: What about the IC50 [8] of the same compound?
Answer: Not Active

Question: For `CC(C)=CCC/C(C)=C/CC/C(C)=C/CCC(=O)CCC(=O)O`, which IC50 ([9]; read-out: IC50) is on record?
Answer: 80 µM

Question: What about the IC50 ([8]; read-out: IC50) of the same compound?
Answer: > 200 µM

Question: For `CCOC(=O)C(C/C=C(\C)CC/C=C(\C)CCC=C(C)C)(CCCc1nccn1C)C(=O)OCC`, which inhibition at 10 µM [1] is on record?
Answer: 89%

Question: What about the Activity [2] of the same compound?
Answer: 24%

Question: And the IC50 [5]?
Answer: 4 µM

Question: What does the source list for `CCOC(=O)C(C/C=C(\C)CC/C=C(\C)CCC=C(C)C)(CCCc1ncc(CN[C@H](C(=O)N[C@@H](Cc2ccccc2)C(=O)N[C@@H](CCSC)C(=O)O)C(C)C)n1C)C(=O)O` (stereo partly specified)?
Answer: Ki [10]: 230 nM; Ki [12]: 7.7 µM; Ki [13]: 5.6 µM; inhibition [1]: inactive; inhibition [3]: inactive; IC50 [5]: 31.4 µM; inhibition [6]: inactive; IC50 ([8]; read-out: IC50): 0.24 µM

Question: With `CC(C)=CCC/C(C)=C/CC/C(C)=C/CCC(=O)NS(=O)(=O)c1ccccc1` as the compound, how does the IC50 ([9]; read-out: IC50) read?
Answer: > 200 µM

Question: And the IC50 ([8]; read-out: IC50)?
Answer: > 200 µM

Question: With `CC(C)=CCC/C(C)=C/CC/C(C)=C/C=C(C(=O)O)C(=O)O` as the compound, how does the IC50 [8] read?
Answer: Not Active

Question: With `CCOC(=O)C(C/C=C/c1ncc(CN[C@H](C(=O)N[C@@H](Cc2ccccc2)C(=O)N[C@@H](CCSC)C(=O)O)C(C)C)n1C)(C/C=C(\C)CC/C=C(\C)CCC=C(C)C)C(=O)O` (stereo partly specified) as the compound, how does the Ki [10] read?
Answer: 500 nM

Question: What about the Ki [12] of the same compound?
Answer: 17 µM

Question: And the Ki [13]?
Answer: 15 µM

Question: What about the inhibition [1] of the same compound?
Answer: inactive

Question: And the inhibition [3]?
Answer: inactive

Question: What about the IC50 [5] of the same compound?
Answer: 17.2 µM

Question: What about the inhibition [6] of the same compound?
Answer: inactive

Question: What about the IC50 ([8]; read-out: IC50) of the same compound?
Answer: 0.64 µM

Question: Which IC50 ([9]; read-out: IC50) does the source give for `CC(C)=CCC/C(C)=C/CC/C(C)=C/CCC(=O)NS(=O)(=O)O` here?
Answer: > 200 µM

Question: What about the IC50 ([8]; read-out: IC50) of the same compound?
Answer: 85 µM

Question: Which results are given for `CC(C)=CCC/C(C)=C/CC/C(C)=C/CCC(=O)NC(C(=O)O)C(=O)O`?
Answer: IC50 ([9]; read-out: IC50): 200 µM; IC50 ([8]; read-out: IC50): 60 µM
